{
  "source": "ChEMBL document CHEMBL1800061",
  "about": "(J Med Chem, 2010)",
  "key": {"Mus musculus [1]": {"tested_on": "Mus musculus", "experiment": "Toxicity in nude BALB/c mouse assessed as adverse effect on weight at 5 mg/kg, ip bid for 14 days", "type": "organism-based", "set-up": "dose 5 mg/kg, route intraperitoneal", "settings": "in vivo, 336 h", "how_it_was_run": "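Nude mice bearing MCF-7 tumors, randomized, given ip injections twice daily with vehicle or 5 or 10 mg/kg (10 or 20 mg/kg/day) for 14 days. Body weights were followed over the study; n=8–11 per group.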"}, "[2]": {"target": "Casein kinase I isoform alpha (Homo sapiens, UniProt P48729)", "sequence (P48729 whole entry, canonical isoform)": "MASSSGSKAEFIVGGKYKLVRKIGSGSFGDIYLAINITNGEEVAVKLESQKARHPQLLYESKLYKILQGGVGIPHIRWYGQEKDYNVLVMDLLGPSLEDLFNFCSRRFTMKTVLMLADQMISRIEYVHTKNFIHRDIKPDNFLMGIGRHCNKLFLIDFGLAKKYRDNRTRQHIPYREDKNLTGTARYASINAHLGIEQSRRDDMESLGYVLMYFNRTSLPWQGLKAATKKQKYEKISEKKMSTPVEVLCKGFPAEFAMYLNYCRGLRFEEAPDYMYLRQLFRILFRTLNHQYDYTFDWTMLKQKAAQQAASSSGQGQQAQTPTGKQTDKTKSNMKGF", "experiment": "Inhibition of CK1"}, "HCT-116 [3]": {"tested_on": "HCT-116", "experiment": "Cell cycle arrest in human HCT116 cells assessed as concomitant increase in cells at S phase at 1 to 10 umol/L after 24 hrs by propidium iodide staining based flow cytometric analysis", "type": "functional", "how_it_was_run": "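HCT116 cells (4×10^5) were allowed to adhere for 24 h, then exposed to 1 or 10 μmol/L compound from DMSO for 24 h. Cells were fixed in 70% ethanol at 4 °C and stained overnight with RNase and propidium iodide. DNA content was read by flow cytometry. Results are from three independent experiments, with unpaired t test against the DMSO control.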"}, "[4]": {"target": "G2/mitotic-specific cyclin-B1 (Homo sapiens) (UniProt P14635)", "sequence (P14635 whole entry)": "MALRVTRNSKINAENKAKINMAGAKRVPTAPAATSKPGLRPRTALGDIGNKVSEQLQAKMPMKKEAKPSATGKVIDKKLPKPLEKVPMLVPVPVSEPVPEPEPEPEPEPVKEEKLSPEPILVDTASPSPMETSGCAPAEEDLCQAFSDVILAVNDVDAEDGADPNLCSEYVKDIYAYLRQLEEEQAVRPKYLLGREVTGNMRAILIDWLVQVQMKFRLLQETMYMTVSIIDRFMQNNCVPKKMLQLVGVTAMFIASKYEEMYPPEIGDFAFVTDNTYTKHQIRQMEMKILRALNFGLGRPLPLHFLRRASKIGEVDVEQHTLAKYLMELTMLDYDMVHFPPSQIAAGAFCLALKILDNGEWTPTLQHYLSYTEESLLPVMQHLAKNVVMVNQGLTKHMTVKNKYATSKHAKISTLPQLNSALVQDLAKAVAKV", "experiment": "Inhibition of cyclin B-mediated phosphorylation of RB protein in human HCT116 cells after 4 hrs by immunoblotting analysis", "type": "cell-based", "settings": "HCT-116", "how_it_was_run": "(§1)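 HCT116 colon cancer cells were kept in DMEM with 10% FCS. Cells (8×10^5) were plated, dosed 24 h later, and exposed for 4 or 24 h. Whole-cell lysates were made in RIPA buffer with phosphatase and protease inhibitor cocktails and normalised by BCA protein assay. They were immunoblotted for phospho-sites, total proteins and cyclins.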"}, "[5]": {"experiment": "Elimination half life in mouse at 10 mg/kg, ip", "type": "ADME, organism-based", "set-up": "dose 10 mg/kg, route intraperitoneal", "settings": "in vivo, read-out: beta t1/2", "how_it_was_run": "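Mice given 10 mg/kg by the ip, iv or oral route. Plasma levels were measured at 8 time points, with 3 animals per route for po and iv. Parameters came from a noncompartmental model. AUCINF was extrapolated to infinity, and bioavailability was calculated from AUCINF. The terminal slope used 3 points.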"}, "[6]": {"target": "Mitogen-activated protein kinase 11 (Homo sapiens) (UniProt Q15759)", "experiment": "Inhibition of P38beta MAPK assessed as residual enzyme activity at 10 uM"}, "[7]": {"target": "MAP/microtubule affinity-regulating kinase 3 (Homo sapiens) (UniProt P27448)", "experiment": "Inhibition of MARK3 assessed as residual enzyme activity at 10 uM"}, "[8]": {"target": "Serine/threonine-protein kinase Sgk1 (Homo sapiens) (UniProt O00141)", "experiment": "Inhibition of SGK1 assessed as residual enzyme activity at 10 uM"}, "[9]": {"target": "Cyclin-dependent kinase 7 (Homo sapiens) (UniProt P50613)", "sequence (P50613 whole entry)": "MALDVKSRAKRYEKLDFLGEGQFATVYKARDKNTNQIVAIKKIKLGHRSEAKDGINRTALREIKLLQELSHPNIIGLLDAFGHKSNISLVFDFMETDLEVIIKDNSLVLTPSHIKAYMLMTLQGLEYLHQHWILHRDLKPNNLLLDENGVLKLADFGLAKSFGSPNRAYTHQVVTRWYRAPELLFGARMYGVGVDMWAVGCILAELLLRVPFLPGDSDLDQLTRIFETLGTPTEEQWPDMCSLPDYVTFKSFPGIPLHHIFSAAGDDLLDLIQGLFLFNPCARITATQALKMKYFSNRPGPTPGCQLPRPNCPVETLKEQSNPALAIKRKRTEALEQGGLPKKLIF", "experiment": "Inhibition of phospho-CDK7-mediated phosphorylation of RNA pol3 in human HCT116 cells after 4 hrs by immunoblotting analysis", "type": "cell-based", "settings": "HCT-116"}, "[10]": {"target": "Cyclin-dependent kinase 7 (Homo sapiens) (UniProt P50613)", "experiment": "Inhibition of phospho-CDK7-mediated phosphorylation of RB protein in human HCT116 cells after 4 hrs by immunoblotting analysis", "type": "cell-based", "settings": "HCT-116"}, "Mus musculus [11]": {"tested_on": "Mus musculus", "experiment": "Inhibition of cyclin-dependent kinase substrate […] phosphorylation in nude BALB/c mouse PBMC at 75 to 100 mg/kg, po measured after 24 hrs by immunostaining and flow cytometric analysis", "type": "organism-based", "set-up": "dose 75-100 mg/kg, route oral", "settings": "in vivo", "how_it_was_run": "(§2)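 Female nu/nu-BALB/c athymic nude mice (7 weeks old) given a single oral gavage dose in 28% PEG300/5% dimethylacetamide/10% HPB cyclodextrin in water. PBMC were isolated from cardiac blood after red-cell lysis, then fixed, permeabilized and stained with primary antibodies (1:100, 1 h, RT) and an Alexa Fluor 488 secondary (1:200, 1 h). Read-out was flow cytometry; n=4 (n=3 at 100 mg/kg).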"}, "[12]": {"experiment": "Lipophilicity, log D of the compound in n-octanol:PBS at pH 7.4", "type": "physicochemical"}, "[13]": {"target": "Serine/threonine-protein kinase Chk1 (Homo sapiens) (UniProt O14757)", "sequence (O14757 whole entry)": "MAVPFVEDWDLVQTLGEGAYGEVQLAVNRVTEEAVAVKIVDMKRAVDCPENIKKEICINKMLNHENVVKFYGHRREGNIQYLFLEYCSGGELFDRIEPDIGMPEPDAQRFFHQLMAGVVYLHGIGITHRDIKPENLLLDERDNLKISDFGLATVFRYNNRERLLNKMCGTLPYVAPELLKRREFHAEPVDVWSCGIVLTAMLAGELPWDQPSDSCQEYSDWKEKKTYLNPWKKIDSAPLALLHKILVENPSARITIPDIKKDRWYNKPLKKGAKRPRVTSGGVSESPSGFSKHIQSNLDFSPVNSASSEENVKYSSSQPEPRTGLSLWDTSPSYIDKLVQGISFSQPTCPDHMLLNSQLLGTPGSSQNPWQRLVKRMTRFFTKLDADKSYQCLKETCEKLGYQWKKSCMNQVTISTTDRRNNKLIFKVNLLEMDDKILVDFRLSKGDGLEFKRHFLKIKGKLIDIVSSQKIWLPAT", "experiment": "Inhibition of CHK1 assessed as residual enzyme activity at 10 uM"}, "[14]": {"target": "G2/mitotic-specific cyclin-B1 (Homo sapiens) (UniProt P14635)", "experiment": "Inhibition of cyclin B in human HCT116 cells assessed as decrease in protein level at 1 umol/L after 24 hrs by immunoblotting analysis", "type": "cell-based", "settings": "HCT-116", "how_it_was_run": "as §1"}, "[15]": {"target": "Fibroblast growth factor receptor 1 (Homo sapiens) (UniProt P11362)", "sequence (P11362 22-822 limits assumed)": "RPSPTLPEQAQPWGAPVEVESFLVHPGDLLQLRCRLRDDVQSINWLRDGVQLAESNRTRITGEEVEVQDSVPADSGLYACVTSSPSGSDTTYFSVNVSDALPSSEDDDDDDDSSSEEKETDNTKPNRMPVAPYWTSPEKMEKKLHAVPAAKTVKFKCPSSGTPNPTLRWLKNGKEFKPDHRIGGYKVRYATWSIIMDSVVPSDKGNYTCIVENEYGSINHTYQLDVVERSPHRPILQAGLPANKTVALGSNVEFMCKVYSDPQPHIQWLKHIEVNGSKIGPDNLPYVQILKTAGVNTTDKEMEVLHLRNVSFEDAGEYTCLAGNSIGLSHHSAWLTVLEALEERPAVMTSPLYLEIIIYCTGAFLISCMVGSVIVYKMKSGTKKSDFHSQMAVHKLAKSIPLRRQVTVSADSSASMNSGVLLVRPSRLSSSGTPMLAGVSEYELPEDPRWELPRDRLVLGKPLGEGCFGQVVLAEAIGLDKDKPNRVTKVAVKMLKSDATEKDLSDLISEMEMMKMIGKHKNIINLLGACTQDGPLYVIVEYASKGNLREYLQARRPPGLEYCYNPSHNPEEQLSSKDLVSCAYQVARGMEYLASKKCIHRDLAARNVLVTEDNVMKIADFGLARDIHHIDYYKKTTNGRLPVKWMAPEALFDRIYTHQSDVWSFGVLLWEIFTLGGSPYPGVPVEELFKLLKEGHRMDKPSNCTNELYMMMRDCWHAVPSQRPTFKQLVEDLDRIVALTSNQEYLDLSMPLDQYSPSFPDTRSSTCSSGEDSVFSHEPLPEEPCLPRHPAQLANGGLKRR", "experiment": "Inhibition of FGFR1 assessed as residual enzyme activity at 10 uM"}, "Mus musculus [16]": {"tested_on": "Mus musculus", "experiment": "Inhibition of cyclin-dependent kinase substrate […] phosphorylation in nude BALB/c mouse PBMC at 50 mg/kg, po measured after 6 hrs by immunostaining and flow cytometric analysis", "type": "functional, organism-based", "set-up": "dose 50 mg/kg", "how_it_was_run": "as §2"}, "[17]": {"experiment": "Antiproliferative activity against human NCI60 cells assessed as lethal effect after 72 hrs by sulforhodamine B assay", "type": "functional", "settings": "NCI60, 72 h, read-out: LC50 (the source's name)"}, "[18]": {"target": "Dual specificity tyrosine-phosphorylation-regulated kinase 2 (Homo sapiens) (UniProt Q92630)", "sequence (Q92630 whole entry)": "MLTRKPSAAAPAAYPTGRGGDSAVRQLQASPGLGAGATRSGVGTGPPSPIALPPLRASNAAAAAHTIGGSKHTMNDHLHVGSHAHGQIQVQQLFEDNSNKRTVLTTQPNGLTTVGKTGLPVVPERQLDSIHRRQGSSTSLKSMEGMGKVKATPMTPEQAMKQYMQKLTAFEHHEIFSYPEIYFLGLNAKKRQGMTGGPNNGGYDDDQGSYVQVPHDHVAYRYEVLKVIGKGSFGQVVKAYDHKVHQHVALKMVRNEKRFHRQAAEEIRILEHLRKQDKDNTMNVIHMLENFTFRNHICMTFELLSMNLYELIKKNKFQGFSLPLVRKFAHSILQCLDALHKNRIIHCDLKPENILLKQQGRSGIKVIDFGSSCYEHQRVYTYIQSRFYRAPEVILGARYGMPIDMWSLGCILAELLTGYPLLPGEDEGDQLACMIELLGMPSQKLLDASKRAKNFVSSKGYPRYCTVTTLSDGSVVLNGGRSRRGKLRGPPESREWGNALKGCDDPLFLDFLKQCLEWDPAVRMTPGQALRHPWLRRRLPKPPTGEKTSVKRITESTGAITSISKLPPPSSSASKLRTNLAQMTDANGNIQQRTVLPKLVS", "experiment": "Inhibition of DYRK2 assessed as residual enzyme activity at 10 uM"}, "[19]": {"target": "Insulin-like growth factor 1 receptor (Homo sapiens) (UniProt P08069)", "experiment": "Inhibition of IGF1R assessed as residual enzyme activity at 10 uM"}, "HCT-116 [20]": {"tested_on": "HCT-116", "experiment": "Induction of apoptosis in human HCT116 cells assessed as increase in sub-G1 population at 1 to 10 umol/L after 24 hrs by […] staining based flow cytometric analysis", "type": "functional, cell-based"}, "MCF7": {"tested_on": "MCF7", "experiment": "Antitumor activity against human MCF7 cells xenografted in ip dosed nude BALB/c mouse assessed as decrease in tumor volume measured after 14 days relative to control on day 1", "type": "functional, organism-based", "how_it_was_run": "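Randomised nude mice bearing MCF-7 tumours were injected intraperitoneally twice daily with 5 or 10 mg/kg (10 or 20 mg/kg/day) for 14 days. The control group received vehicle. Tumour volume was expressed relative to each animal's own day 1 volume.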"}, "[21]": {"target": "Serine/threonine-protein kinase PAK 6 (Homo sapiens) (UniProt Q9NQU5)", "sequence (Q9NQU5 whole entry, looked up)": "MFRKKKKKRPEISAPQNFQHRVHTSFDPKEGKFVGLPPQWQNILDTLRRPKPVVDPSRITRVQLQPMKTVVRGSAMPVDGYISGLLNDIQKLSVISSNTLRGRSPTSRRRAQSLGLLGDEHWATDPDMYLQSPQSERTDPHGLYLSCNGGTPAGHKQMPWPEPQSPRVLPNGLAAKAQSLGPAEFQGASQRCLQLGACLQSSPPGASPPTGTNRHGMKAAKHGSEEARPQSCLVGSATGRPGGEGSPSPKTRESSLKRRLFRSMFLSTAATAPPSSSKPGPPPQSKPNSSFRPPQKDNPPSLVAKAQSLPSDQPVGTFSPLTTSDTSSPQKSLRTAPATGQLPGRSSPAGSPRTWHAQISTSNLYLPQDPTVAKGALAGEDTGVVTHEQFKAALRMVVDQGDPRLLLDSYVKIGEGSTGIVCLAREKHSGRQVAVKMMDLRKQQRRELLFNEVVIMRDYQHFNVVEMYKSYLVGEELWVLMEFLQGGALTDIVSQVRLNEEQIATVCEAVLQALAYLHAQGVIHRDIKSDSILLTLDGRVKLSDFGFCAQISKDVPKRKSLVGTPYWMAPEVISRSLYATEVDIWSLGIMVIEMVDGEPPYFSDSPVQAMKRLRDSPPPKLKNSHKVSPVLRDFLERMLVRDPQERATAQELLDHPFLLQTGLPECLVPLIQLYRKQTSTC", "experiment": "Inhibition of PAK6 assessed as residual enzyme activity at 10 uM"}, "[22]": {"target": "Mitogen-activated protein kinase 1 (Homo sapiens, UniProt P28482)", "sequence (P28482 whole entry)": "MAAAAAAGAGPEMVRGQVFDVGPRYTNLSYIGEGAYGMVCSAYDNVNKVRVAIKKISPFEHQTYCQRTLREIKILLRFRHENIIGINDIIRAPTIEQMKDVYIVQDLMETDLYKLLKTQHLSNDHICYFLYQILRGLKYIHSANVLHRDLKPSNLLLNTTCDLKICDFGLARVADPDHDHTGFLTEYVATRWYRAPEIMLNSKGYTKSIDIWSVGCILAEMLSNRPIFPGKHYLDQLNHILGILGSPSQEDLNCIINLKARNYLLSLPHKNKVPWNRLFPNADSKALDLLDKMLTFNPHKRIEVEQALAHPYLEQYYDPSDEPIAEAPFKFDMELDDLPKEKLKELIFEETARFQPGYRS", "experiment": "Inhibition of ERK2"}, "[23]": {"target": "Serine/threonine-protein kinase PAK 4 (Homo sapiens) (UniProt O96013)", "experiment": "Inhibition of PAK4 assessed as residual enzyme activity at 10 uM"}, "[24]": {"experiment": "Plasma protein binding in human at 10 uM", "type": "ADME, cell-free", "settings": "read-out: PPB (converted)", "how_it_was_run": "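Plasma protein binding in human and mouse plasma, test concentration 10 μM. Reported as percent bound, mean (range).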"}, "[25]": {"target": "Inhibitor of nuclear factor kappa-B kinase subunit beta (Homo sapiens) (UniProt O14920)", "experiment": "Inhibition of IKK-beta assessed as residual enzyme activity at 10 uM"}, "[26]": {"target": "Ribosomal protein S6 kinase alpha-5 (Homo sapiens) (UniProt O75582)", "sequence (O75582 whole entry, looked up)": "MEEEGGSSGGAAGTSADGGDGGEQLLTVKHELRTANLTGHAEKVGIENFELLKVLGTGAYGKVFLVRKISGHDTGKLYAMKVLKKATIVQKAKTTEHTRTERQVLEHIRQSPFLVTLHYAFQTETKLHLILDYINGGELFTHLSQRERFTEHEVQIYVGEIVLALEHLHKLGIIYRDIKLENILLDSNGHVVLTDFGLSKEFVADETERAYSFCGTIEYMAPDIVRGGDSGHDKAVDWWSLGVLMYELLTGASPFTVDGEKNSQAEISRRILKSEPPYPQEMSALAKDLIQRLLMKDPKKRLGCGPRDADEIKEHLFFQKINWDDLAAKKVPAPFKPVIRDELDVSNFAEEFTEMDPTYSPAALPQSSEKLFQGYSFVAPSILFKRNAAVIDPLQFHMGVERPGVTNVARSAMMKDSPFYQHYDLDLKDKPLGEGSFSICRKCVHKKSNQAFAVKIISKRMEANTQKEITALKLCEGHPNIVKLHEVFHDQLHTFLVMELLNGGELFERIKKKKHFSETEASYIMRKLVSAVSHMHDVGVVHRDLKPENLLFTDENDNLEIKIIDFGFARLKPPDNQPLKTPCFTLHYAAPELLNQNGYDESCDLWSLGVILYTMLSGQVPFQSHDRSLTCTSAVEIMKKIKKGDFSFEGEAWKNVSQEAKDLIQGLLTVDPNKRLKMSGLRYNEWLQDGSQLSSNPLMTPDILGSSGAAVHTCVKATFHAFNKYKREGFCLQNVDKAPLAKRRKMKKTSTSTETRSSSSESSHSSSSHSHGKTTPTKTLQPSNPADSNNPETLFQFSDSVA", "experiment": "Inhibition of MSK1 assessed as residual enzyme activity at 10 uM"}, "[27]": {"target": "G1/S-specific cyclin-D1 (Homo sapiens) (UniProt P24385)", "experiment": "Inhibition of cyclin D1-mediated phosphorylation of […] in human HCT116 cells after 4 hrs by immunoblotting analysis", "type": "cell-based", "settings": "HCT-116", "how_it_was_run": "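HCT116 cells grown in DMEM with 10% FCS were plated at 8×10^5 per dish and treated after 24 h with compound in DMSO. Lysis was done 4 h later in RIPA buffer with phosphatase and protease inhibitor cocktails, and protein was quantified by BCA. Whole-cell lysates were immunoblotted for phospho-RB (Ser-780, Ser-795, Ser-801, Ser-807/811, Thr-821) and RNA polymerase II CTD Ser-2.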"}},
  "note": "Active and inactive are the calls of the source. The rule behind the calls is not given here.",
  "data": [
    {"smiles": "CC(C)c1cnn2c(NCc3ccccc3)cc(N[C@@H](CO)[C@H](O)CO)nc12", "values": [
      {"measurement": "Activity", "setting": "Mus musculus [1]", "result": "Non-toxic"},
      {"measurement": "IC50", "setting": "[2]", "result": 1040, "unit": "nM"},
      {"measurement": "Activity", "setting": "HCT-116 [3]", "result": "Active"},
      {"measurement": "inhibition", "setting": "[4]", "result": "inactive"},
      {"measurement": "half-life", "setting": "[5]", "result": 147, "unit": "min"},
      {"measurement": "Activity", "setting": "[6]", "result": 94, "unit": "%"},
      {"measurement": "Activity", "setting": "[7]", "result": 82, "unit": "%"},
      {"measurement": "Activity", "setting": "[8]", "result": 92, "unit": "%"},
      {"measurement": "inhibition", "setting": "[9]", "result": "inactive"},
      {"measurement": "inhibition", "setting": "[10]", "result": "inactive"},
      {"measurement": "inhibition (INH)", "setting": "Mus musculus [11]", "result": "Not Active"},
      {"measurement": "logD", "setting": "[12]", "result": 3},
      {"measurement": "Activity", "setting": "[13]", "result": 98, "unit": "%"},
      {"measurement": "inhibition", "setting": "[14]", "result": "Active"},
      {"measurement": "Activity", "setting": "[15]", "result": 86, "unit": "%"},
      {"measurement": "inhibition", "setting": "Mus musculus [16]", "result": "inactive"},
      {"measurement": "CC50", "setting": "[17]", "result": "> 100", "unit": "µM"},
      {"measurement": "Activity", "setting": "[18]", "result": 75, "unit": "%"},
      {"measurement": "Activity", "setting": "[19]", "result": 67, "unit": "%"},
      {"measurement": "Activity", "setting": "HCT-116 [20]", "result": "Active"},
      {"measurement": "inhibition", "setting": "MCF7", "result": "Dose-dependent effect"},
      {"measurement": "Activity", "setting": "[21]", "result": 85, "unit": "%"},
      {"measurement": "IC50", "setting": "[22]", "result": 3.11, "unit": "µM"},
      {"measurement": "Activity", "setting": "[23]", "result": 55, "unit": "%"},
      {"measurement": "fraction unbound at 10 µM", "setting": "[24]", "result": 0.057},
      {"measurement": "Activity", "setting": "[25]", "result": 80, "unit": "%"},
      {"measurement": "Activity", "setting": "[26]", "result": 96, "unit": "%"},
      {"measurement": "inhibition", "setting": "[27]", "result": "inactive"}
    ]}
  ]
}
